From ChEMBL document CHEMBL2157969, “Chalcone inhibitors of the NorA efflux pump in Staphylococcus aureus whole cells and enriched everted membrane vesicles” (Bioorg Med Chem, 2012) come the findings set out here.

Active and inactive are the calls of the source. The rule behind the calls is not given here. Bounds are passed on as bounds.

Assay [1] addresses T1, Quinolone resistance protein NorA (Staphylococcus aureus) (UniProt P0A0J7).
T1 sequence (whole entry): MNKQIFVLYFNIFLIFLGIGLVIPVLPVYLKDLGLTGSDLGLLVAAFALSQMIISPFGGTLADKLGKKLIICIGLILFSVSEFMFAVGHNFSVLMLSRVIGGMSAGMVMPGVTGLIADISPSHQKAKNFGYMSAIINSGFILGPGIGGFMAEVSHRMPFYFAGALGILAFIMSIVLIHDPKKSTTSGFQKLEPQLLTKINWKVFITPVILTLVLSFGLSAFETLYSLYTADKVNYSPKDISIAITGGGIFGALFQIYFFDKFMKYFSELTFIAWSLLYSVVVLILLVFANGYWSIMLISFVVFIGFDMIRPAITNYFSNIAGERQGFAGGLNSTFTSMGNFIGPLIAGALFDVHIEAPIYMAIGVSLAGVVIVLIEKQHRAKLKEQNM
Nature of the assay: Inhibition of norA-mediated ethidium bromide efflux in methicillin-resistant Staphylococcus aureus SA-1199B at 20 ug/ml by spectrofluorometric analysis. Put shortly: (§1)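 Ethidium bromide efflux from S. aureus cells in MHB II, compounds dissolved in DMSO. Reserpine 20 µg/mL as positive control and 1% DMSO as negative control; background taken from a resuspended pellet in clean medium. Fluorescence read at ex 530/em 600 nm in duplicate; mean given as percent reduction of efflux versus control.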

For assay [2], the system named is Staphylococcus aureus. Nature of the assay: Antibacterial activity against Staphylococcus aureus ATCC 29213 […] at 0.2 to 25 ug/ml after 20 hrs by microdilution method. It is filed as functional, organism-based. The method in brief: (§2)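 Broth microdilution in Mueller Hinton broth II with an inoculum of 5 × 10⁵ cfu/mL, incubated 20 h at 35 °C. MIC is the lowest concentration with no visible growth. Controls were bacteria with DMSO at up to about 1%, and ciprofloxacin. Run to CLSI/EUCAST guidelines in duplicate or more.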

Assay [3] concerns Staphylococcus aureus. The experiment in a line: Antibacterial activity against Staphylococcus aureus SA-1199B overexpressing norA at 0.2 to 25 ug/ml after 20 hrs by microdilution method. It is filed as functional, organism-based. The method in brief: as §2
In assay [4] the target is T1, Quinolone resistance protein NorA (Staphylococcus aureus). Nature of the assay: Inhibition of norA-mediated ethidium bromide efflux in methicillin-resistant Staphylococcus aureus SA-1199B at 10 ug/ml by spectrofluorometric analysis. Put shortly: as §1
The target is the same in assay [5]. The experiment in a line: Inhibition of norA-mediated ethidium bromide efflux in methicillin-resistant Staphylococcus aureus SA-1199B at 2.5 ug/ml by spectrofluorometric analysis. The method in brief: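 Whole-cell efflux assay, strain grown in Mueller Hinton II broth; compounds dissolved in DMSO, 1% DMSO in MHB II as negative control, reserpine as positive control. Background read from a pellet resuspended in clean MHB II. Fluorescence read in duplicate at ex 530 nm / em 600 nm; the mean is reported as percent reduction of efflux versus control.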

Assay [6] shares this target. The experiment in a line: Inhibition of norA in Staphylococcus aureus SA-1199B overexpressing norA assessed as fold reduction in ciprofloxacin MIC at 12.5 ug/mL by checkerboard assay. The method in brief:
(§3)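 Checkerboard in MHB with twofold serial dilutions: ciprofloxacin 0.05–12.5 µg/mL against inhibitor 0.2–25 µg/mL. Inoculum 5 × 10⁵ cfu/mL, 20 h at 35 °C, visual MIC read-out. Fold reduction of ciprofloxacin MIC recorded at the inhibitor concentration giving it. FIC index is the sum of both drugs' FICs; ≤0.5 counts as synergy.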

Assay [7] deals with T2, Quinolone resistance protein NorA (Staphylococcus aureus, UniProt P0A0J7).
T2 sequence (P0A0J7 whole entry): T1 sequence (whole entry)
The experiment in a line: Inhibition of norA-mediated ethidium bromide efflux in methicillin-resistant Staphylococcus aureus SA-1199B by spectrofluorometric analysis. Put shortly:
as §1

For assay [8], the target named is T1, Quinolone resistance protein NorA (Staphylococcus aureus). The experiment in a line: Inhibition of norA in Staphylococcus aureus ATCC 29213 assessed as fold reduction in ciprofloxacin MIC at 12.5 ug/mL by checkerboard assay.
Assay [9] has the same target. The experiment in a line: Inhibition of norA-mediated ethidium bromide efflux in methicillin-resistant Staphylococcus aureus SA-1199B at 5 ug/ml by spectrofluorometric analysis. The method in brief:
as §1

In assay [10] the test system is Escherichia coli. The experiment in a line: Inhibition of Hoechst 33342 dye in norA-deficient Escherichia coli DH10B expressing pTrc99A at 2 ug/mL by spectrofluorometer analysis. It is filed as functional, organism-based. The settings on record: K-12 DH10B. The method in brief:
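Everted membrane vesicles were made from overnight E. coli DH10B carrying pTrcHis2C-norA or control pTrc99A. PMSF (0.1 mM final) was added before French press and DNase (0.1 mg/mL final) to the lysate. Vesicles were diluted to 80 µg protein/mL in 50 mM potassium HEPES, 8.5 mM NaCl, 2 mM MgCl2, pH 7.2. Hoechst 33342 was added, then Mg2+-ATP after the signal stabilised (~30 s). Inhibitor was added at 150–160 s. Fluorescence ex 355/em 457 nm over 300 s.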

The subject of assay [11] is Escherichia coli. The experiment in a line: Inhibition of acridine orange efflux in norA-deficient Escherichia coli DH10B expressing pTrc99A at 2 ug/mL by spectrofluorometer analysis. It counts as functional, organism-based. As to conditions: K-12 DH10B. Put shortly: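 Proton gradient was read with acridine orange (500 nM final) in NorA-enriched or pTrc99A control everted E. coli DH10B vesicles. Buffer: 50 mM potassium HEPES, 8.5 mM NaCl, 2 mM MgCl2, pH 7.2. Vesicles were energised with Mg2+-ATP. Valinomycin and nigericin dissipated the gradients, and norfloxacin was given at 10 µM. Fluorescence ex 494/em 530 nm.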

In assay [12] the target is T1, Quinolone resistance protein NorA (Staphylococcus aureus). The experiment in a line: Inhibition of norA in Staphylococcus aureus SA-1199B overexpressing norA assessed as fold reduction in ciprofloxacin MIC at 25 ug/mL by checkerboard assay.
Assay [13] has the same target. The experiment in a line: Inhibition of norA in Staphylococcus aureus ATCC […] assessed as fold reduction in ciprofloxacin MIC at 25 ug/mL by checkerboard assay.
The target is the same in assay [14]. As to conditions: ATCC 29213.
The target is the same in assay [15]. The settings on record: SA-1199B.
Assay [16] has the same target. Nature of the assay: Inhibition of norA in Staphylococcus aureus SA-1199B overexpressing norA assessed as fold reduction in ciprofloxacin MIC by checkerboard assay.
For assay [17] the target is unchanged. The experiment in a line: Inhibition of norA in Staphylococcus aureus SA-1199B overexpressing norA assessed as fold reduction in ciprofloxacin MIC by checkerboard assay. Put shortly: as §3

For `COc1ccc(OC)c(/C=C/C(=O)c2ccc(O)cc2)c1`, the inhibition turned out to be 91% in [1], 82.7% in [4], 23.3% in assay [5] and 56.6% in assay [9]. The outcome in assay [2] and in [3] was inactive. For the same compound, the fractional inhibitory concentration index (FICI) in assay [6] and in assay [8] was 0.25 throughout. Further, in [7], half-maximal inhibition (IC50) required 15 µM. For the same compound, the inhibition result in assay [10] was “inactive”.

For the compound `CN(C)CCOc1ccc(C(=O)/C=C/c2ccc(C#N)cc2)cc1`, the inhibition result in assay [10] was “inactive”.

Regarding `COc1ccc(C(=O)/C=C/c2cccc(OCCN(C)C)c2)c(OC)c1OC`, the inhibition entry in assay [11] is “Active”. For the same compound, the inhibition entry in assay [10] was “inactive”.

Consider `CN(C)CCOc1ccc(C(=O)/C=C/c2ccccc2F)cc1`, for which the inhibition amounted to 97% in assay [1], 70.3% in [4], 33.7% in assay [5] and 48.5% in assay [9]. Moreover, the outcome in assay [2] and in assay [3] was inactive. Moreover, the fractional inhibitory concentration index (FICI) was 0.25 in [12] and more than 1 in assay [13]. In assay [7], this compound showed an IC50 of 18.1 µM. For the same compound, the inhibition entry in assay [10] was “inactive”.

Regarding `COc1ccc(/C=C/C(=O)c2ccc(O)cc2)cc1OC`, the inhibition in [1] worked out at 87.9%; in assay [4], 64.3%; in [5], 14%; in assay [9], 38.3%. The outcome in assay [2] and in assay [3] was inactive. For the same compound, the fractional inhibitory concentration index (FICI) in [12] and in assay [13] was 0.25 in each case. The compound further showed an IC50 in assay [7] of 26.5 µM. The inhibition result in assay [10] was “inactive”.

As for `COc1ccc(/C=C/C(=O)c2ccc(O)cc2)c(OC)c1`, the inhibition was 89.6% in [1], 62.7% in assay [4], 17.3% in assay [5] and 24.1% in assay [9]. Also, the FICI in assay [14] is 0.25. In addition, the outcome in assay [2] and in [3] was inactive. The fractional inhibitory concentration index (FICI) in assay [6] is 0.25. Half-maximal inhibition in assay [7] (IC50) required 29.1 µM. The inhibition result in [10] is “inactive”.

On to `COc1ccc(/C=C/C(=O)c2ccccc2OC)c(OC)c1`, for which the inhibition entry in assay [10] was “inactive”.

On to `COC(=O)[C@H]1[C@H]2C[C@@H]3c4[nH]c5cc(OC)ccc5c4CCN3C[C@H]2C[C@@H](OC(=O)c2cc(OC)c(OC)c(OC)c2)[C@@H]1OC` [RESERPINE], for which the FICI in assay [14] and in [15] was 0.25 each time. Moreover, the inhibition in [4] amounted to 71.8%; in assay [5] it was 30%; in assay [9], 48.1%. This compound registered an IC50 in [7] of 8.2 µM.

In the case of `COc1ccc(C(=O)/C=C/c2cccc(N(C)C)c2)c(OC)c1OC`, in assay [10], the inhibition result is “inactive”.

As for `CN(C)CCOc1ccc(C(=O)/C=C/c2ccc(F)cc2)cc1`, in [10], the inhibition entry was “inactive”.

As for `COc1cc(/C=C/C(=O)c2cccc(OC(=O)c3ccccc3)c2)cc(OC)c1`, the inhibition entry in assay [10] is “inactive”.

Turning to `COc1cc(OC)c(/C=C/C(=O)c2ccc(O)cc2)c(OC)c1`, the inhibition result in assay [10] was “inactive”.

For the compound `COc1cc(O)cc(C)c1/C=C/C(=O)c1ccc(O)cc1`, the inhibition is 91.7% in assay [1]; 84.3% in [4]; 36.6% in assay [5]; “Dose-dependent effect” in assay [16]; 63.7% in assay [9]; “Dose-dependent effect” in assay [17]. Further, the result in assay [2] and in assay [3] was inactive. Moreover, in assay [15], the FICI was found to be 0.25. Further, the inhibition entry in assay [11] and in [10] was “inactive” in each case. The compound also registered an IC50 in assay [7] of 13.4 µM. Also, the fractional inhibitory concentration index (FICI) in [8] came to 0.25.

Take `C=CCOc1ccc(C(=O)/C=C/c2cccc(OC)c2OC)cc1`: in [10], the inhibition entry was “inactive”.

Consider `CN(C)CCOc1ccc(C(=O)/C=C/c2cccc(F)c2)cc1`, for which, in assay [10], the inhibition result was “inactive”.

As to `C[C@@H]1O[C@@H](Oc2c(-c3ccc(O)cc3)oc3cc(O)cc(O)c3c2=O)[C@H](OC(=O)/C=C/c2ccc(O)cc2)[C@H](O)[C@H]1OC(=O)/C=C/c1ccc(O)cc1`, the inhibition result in assay [10] was “inactive”.

In the case of `COc1cccc(/C=C/C(=O)c2ccc(O)cc2)c1OC`, the inhibition in assay [1] came to 90.8%; in [4], 73.3%; in [5] it was 11.7%; in assay [9], 38%. In assay [14], the FICI amounted to 0.25. For the same compound, the result in assay [2] and in assay [3] was inactive. For the same compound, the fractional inhibitory concentration index (FICI) in assay [6] stood at 0.25. In assay [7], the IC50 was 24.3 µM. Moreover, the inhibition result in assay [10] is “inactive”.

On to `COc1ccc(CCN(C)CCCC(C#N)(c2ccc(OC)c(OC)c2)C(C)C)cc1OC` (configuration not stated), for which the inhibition result in assay [10] is “inactive”.

As for `COc1cc(/C=C/C(=O)c2ccc(OC)c(OC)c2OC)cc(OC)c1`, the inhibition result in [10] is “inactive”.

As to `CN(C)CCOc1ccc(C(=O)/C=C/c2ccc(N(C)C)cc2)cc1`, the inhibition in assay [1] turned out to be 98.7%; in assay [4], 97.4%; in [5] it was 48%; in assay [9] it was 96.5%. In addition, the outcome in assay [2] and in assay [3] was inactive. In addition, the “fractional inhibitory concentration index (FICI)” value in assay [12] was “inactive”. This compound gave an IC50 in assay [7] of 7.7 µM. In addition, in [8], the fractional inhibitory concentration index (FICI) worked out at 0.5. Further, the inhibition result in [10] was “inactive”.

With `CN(C)CCOc1ccc(C(=O)/C=C/c2ccccc2)cc1`, the inhibition in [1] came to 83.6%; in assay [4], 56.9%; in assay [5], 21.8%; in assay [9] it was 36.1%. For the same compound, the outcome in assay [2] and in assay [3] was inactive. Besides, the fractional inhibitory concentration index (FICI) in assay [12] and in assay [13] was more than 0.5 each time. This compound also returned an IC50 in assay [7] of 28.4 µM. The inhibition entry in assay [10] was “inactive”.
